Data: ChEMBL document CHEMBL5724801, “EUbOPEN Chemogenomics Library - Multiplex” (2024)
Where “and” joins values, the source holds several entries; their conditions need not be identical. Equal values may be shown once.

Tested on: HEK-293T
Experiment: Multiplex assay against HEK293T
Assay type: toxicity, cell-based
Conditions: human
Method in brief: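 Four dyes were applied at seeding to live cells: Hoechst33342, BioTracker Green Microtubule Cytoskeleton Dye, MitoTracker Red and Annexin V Alexa Fluor 680. Imaging after compound addition used a CQ1 microscope at 37°C and 5% CO2. CellPathfinder machine-learning gating then sorted cells into Hoechst high-intensity objects or normal cells, normal cells into healthy, pyknosed or fragmented nuclei, and pyknosed cells into mitotic or apoptotic, with tubulin, mitochondrial-mass and membrane-permeability phenotypes given as per cents of healthy-nucleus cells.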

[1] = 12 h, 1 µM, compound concentration 1 uM
[2] = 12 h, 10 µM, compound concentration 10 uM
[3] = 24 h, 1 µM, compound concentration 1 uM
[4] = 24 h, 10 µM, compound concentration 10 uM
[5] = 48 h, 1 µM, compound concentration 1 uM
[6] = 48 h, 10 µM, compound concentration 10 uM

## CCOC(=O)c1cnn(-c2ccc(NC(=O)C(Cl)=C(Cl)Cl)cc2)c1C(F)(F)F
[1]
  Population Apoptotic (%): 11.04% and 11.54%
  Population Fragmented Nuclei (%): 2.46% and 4.48%
  Population Hoechst High Intensity Objects (%): 0.27% and 0%
  Population Membrane Permeable-Phenotype (%): 0.49% and 0%
  Population Mitochondria Different-Phenotype (%): 37.44% and 16.67%
  Population Mitotic Cells (%): 88.96% and 88.46%
  Population Normal (%): 99.73% and 100%
  Population Pyknosed Nuclei (%): 42.08% and 77.61%
  Total Cell Count: 367 and 134
[2]
  Population Apoptotic (%): 29.28% and 34.92%
  Population Fragmented Nuclei (%): 10.14% and 2.8%
  Population Healthy Nuclei (%): 26.57% and 9.09%
  Population Hoechst High Intensity Objects (%): 0.35% and 0%
  Population Membrane Permeable-Phenotype (%): 1.32% and 0%
  Population Mitochondria Different-Phenotype (%): 18.42% and 46.15%
  Population Mitotic Cells (%): 70.72% and 65.08%
  Population Normal (%): 99.65% and 100%
  Population Pyknosed Nuclei (%): 63.29% and 88.11%
  Total Cell Count: 287 and 143
[3]
  Population Apoptotic (%): 14.69% and 14.29%
  Population Fragmented Nuclei (%): 1.44% and 6.88%
  Population Healthy Nuclei (%): 72.84% and 31.87%
  Population Hoechst High Intensity Objects (%): 0.18% and 0%
  Population Membrane Permeable-Phenotype (%): 2.47% and 1.96%
  Population Mitochondria Different-Phenotype (%): 18.02% and 7.84%
  Population Mitotic Cells (%): 85.31% and 85.71%
  Population Normal (%): 99.82% and 100%
  Population Pyknosed Nuclei (%): 25.72% and 61.25%
[4]
  Population Apoptotic (%): 63.22% and 90.58%
  Population Fragmented Nuclei (%): 11.84% and 6.41%
  Population Healthy Nuclei (%): 12.77% and 5.13%
  Population Hoechst High Intensity Objects (%): 3.6% and 0%
  Population Membrane Permeable-Phenotype (%): 0%
  Population Mitochondria Different-Phenotype (%): 29.27% and 37.5%
  Population Normal (%): 96.4% and 100%
  Population Pyknosed Nuclei (%): 75.39% and 88.46%
  Population Tubulin-Different-Phenotype (%): 29.27% and 37.5%
  Total Cell Count: 333 and 156
[5]
  Population Fragmented Nuclei (%): 2.62% and 2.05%
  Population Healthy Nuclei (%): 85.68% and 49.74%
  Population Hoechst High Intensity Objects (%): 0.22% and 0%
  Population Membrane Permeable-Phenotype (%): 5.07% and 1.03%
  Population Mitochondria Different-Phenotype (%): 16.62% and 27.84%
  Population Mitotic Cells (%): 94.87% and 81.91%
  Population Normal (%): 99.78% and 100%
[6]
  Population Apoptotic (%): 53.58% and 95.86%
  Population Fragmented Nuclei (%): 14.99% and 9.58%
  Population Healthy Nuclei (%): 8.65% and 3.59%
  Population Hoechst High Intensity Objects (%): 1.42% and 0.6%
  Population Membrane Permeable-Phenotype (%): 0%
  Population Mitochondria Different-Phenotype (%): 43.33% and 100%
  Population Normal (%): 98.58% and 99.4%
  Population Pyknosed Nuclei (%): 76.37% and 86.83%
  Population Tubulin-Different-Phenotype (%): 23.33% and 66.67%
  Total Cell Count: 352 and 168
